Screening data as filed in PubChem.
HKDC1 activator = HKDC1 (human) hexokinase activation | hit rate 0.056% among 340,000 | Q2TB90 | activity change, negative = activation, % at 20 µM | AID 493187 | recombinant HKDC1, G6PDH/diaphorase resazurin fluorescence; hits give low values;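 active = activation of 40% or more at 20 µM, a change of -40% or lower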
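Dosing: single compound dose of 20 µM, 1% DMSO final / Test system: in-house human HKDC1 enzyme, G6PDH and diaphorase coupling enzymes / Quantity: 5 µg/mL HKDC1 final / Incubation: enzyme reaction 90 min, room temperature, in dark / Buffer or medium: pH 8.0 Tris with MgCl2 / Detection: coupled resazurin-to-resorufin fluorescence, Ex 525/Em 613 nm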
Each line names hits and unclear results; the compound was inactive in the other large screens. Only a sample is shown.

Cc1ccc(N2C(=O)NC(=O)/C(=C\c3cc(C)n(-c4sc5c(c4C#N)CCCC5)c3C)C2=O)cc1	none
CC(=NNC(=S)N1CC2CCC(CC2)C1)c1nccs1	HKDC1 activator -43
O=c1nc(/C=C/c2ccc(Cl)cc2Cl)cc(C(F)(F)F)[nH]1	none
Brc1ccc(C2N3CCCN23)cc1 (stereo not drawn)	HKDC1 activator -79
CCN(CC)CCCNC(=O)c1c(O)c2ccccc2n(Cc2ccccc2)c1=O	none
O=C1NC(=S)NC(=O)C1=Cc1ccc2c(c1)CCN2CCCCl	none
Nc1c(Br)cc2c3c(cccc13)-c1ccccc1-2	none
COc1cc(O)cc2c1cc([N+](=O)[O-])c1c(C(=O)O)cc3c(c12)OCO3	none
Cc1cc(O)c2c(c1)C(=O)C13C(=C2O)C(=O)[C@H]2[C@@H](O)[C@@H]1[C@H]1[C@H](O)[C@@H]3C(=O)C3=C(O)c4c(O)cc(C)cc4C(=O)C312 (stereo partly drawn)	none
CCOC(=O)c1c(-n2c(C)cc(C=C3C(=O)NC(=S)NC3=O)c2C)sc2c1CCCC2	none
